Results taken from ChEMBL document CHEMBL2057112, “Enamino-oxindole HIV protease inhibitors” (Bioorg Med Chem Lett, 2012).

Key:
[1] = Inhibition of Human immunodeficiency virus protease M9 mutant expressed in Escherichia coli using ArgGlu(EDANS)SerGlnAsnTyrProIleValGlnLys(DABCYL)Arg as substrate preincubated with compound for 0.5 to 1 min measured by fluorometric analysis at pH 6.5
[2] = Inhibition of Human immunodeficiency virus protease M8 mutant expressed in Escherichia coli using ArgGlu(EDANS)SerGlnAsnTyrProIleValGlnLys(DABCYL)Arg as substrate preincubated with compound for 0.5 to 1 min measured by fluorometric analysis at pH 6.5
[3] = test system: Human immunodeficiency virus 1; experiment: Antiviral activity against Human immunodeficiency virus 1 HXB2 expressing protease M3 mutant infected in human MT4 cells after 5 days by MTT assay; assay type: functional, organism-based; settings: Human immunodeficiency virus 1, HXB2, MT4, 120 h
In short: (§1)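 MT-4 cells (AIDS Research and Reference Reagent Program) exposed to 50% tissue culture infective doses (TCID₅₀) of virus with various concentrations of test compound for 5 days. MTT solution then added and absorbance measured. Mutant strains carry 10–17 resistance mutations with phenotypic resistance to marketed PIs; all include I84V except M7. IC₅₀ reported.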

[4] = Inhibition of wild type Human immunodeficiency virus protease expressed in Escherichia coli using ArgGlu(EDANS)SerGlnAsnTyrProIleValGlnLys(DABCYL)Arg as substrate preincubated with compound for 0.5 to 1 min measured by fluorometric analysis at pH 6.5
[5] = Inhibition of Human immunodeficiency virus protease M10 mutant expressed in Escherichia coli using ArgGlu(EDANS)SerGlnAsnTyrProIleValGlnLys(DABCYL)Arg as substrate preincubated with compound for 0.5 to 1 min measured by fluorometric analysis at pH 6.5
[6] = test system: Human immunodeficiency virus 1; experiment: Antiviral activity against Human immunodeficiency virus 1 HXB2 expressing protease M10 mutant infected in human MT4 cells after 5 days by MTT assay; assay type: functional, organism-based; settings: Human immunodeficiency virus 1, HXB2, MT4, 120 h
[7] = test system: Human immunodeficiency virus 1; experiment: Antiviral activity against Human immunodeficiency virus 1 HXB2 expressing protease M9 mutant infected in human MT4 cells after 5 days by MTT assay; assay type: functional, organism-based; settings: Human immunodeficiency virus 1, HXB2, MT4, 120 h
[8] = test system: Human immunodeficiency virus 1; experiment: Antiviral activity against Human immunodeficiency virus 1 HXB2 expressing wild type protease infected in human MT4 cells after 5 days by MTT assay; assay type: functional, organism-based; settings: Human immunodeficiency virus 1, HXB2, MT4, 120 h
[9] = test system: Human immunodeficiency virus 1; experiment: Antiviral activity against Human immunodeficiency virus 1 HXB2 expressing protease M8 mutant infected in human MT4 cells after 5 days by MTT assay; assay type: functional, organism-based; settings: Human immunodeficiency virus 1, HXB2, MT4, 120 h
[10] = test system: Human immunodeficiency virus 1; experiment: Antiviral activity against Human immunodeficiency virus 1 HXB2 expressing protease M6 mutant infected in human MT4 cells after 5 days by MTT assay; assay type: functional, organism-based; settings: Human immunodeficiency virus 1, HXB2, MT4, 120 h; in short: as §1
[11] = test system: Human immunodeficiency virus 1; experiment: Antiviral activity against Human immunodeficiency virus 1 HXB2 expressing protease M4 mutant infected in human MT4 cells after 5 days by MTT assay; assay type: functional, organism-based; settings: Human immunodeficiency virus 1, HXB2, MT4, 120 h; in short: as §1
[12] = test system: Human immunodeficiency virus 1; experiment: Antiviral activity against Human immunodeficiency virus 1 HXB2 expressing protease M5 mutant infected in human MT4 cells after 5 days by MTT assay; assay type: functional, organism-based; settings: Human immunodeficiency virus 1, HXB2, MT4, 120 h; in short: as §1
[13] = test system: Human immunodeficiency virus 1; experiment: Antiviral activity against Human immunodeficiency virus 1 HXB2 expressing protease M7 mutant infected in human MT4 cells after 5 days by MTT assay; assay type: functional, organism-based; settings: Human immunodeficiency virus 1, HXB2, MT4, 120 h; in short: as §1

Row | SMILES | Ki [1] [nM] | Ki [2] [nM] | IC50 [3] [nM] | Ki [4] [nM] | Ki [5] [nM] | IC50 [6] [nM] | IC50 [7] [nM] | IC50 [8] [nM] | IC50 [9] [nM] | IC50 [10] [nM] | IC50 [11] [nM] | IC50 [12] [nM] | IC50 [13] [nM]
1 | CNC=C1C(=O)Nc2ccc(S(=O)(=O)N(CC(C)C)C[C@@H](O)[C@H](Cc3ccccc3)NC(=O)O[C@H]3CO[C@H]4OCC[C@H]43)cc21 (mixture of isomers) | < 0.3 | 0.11 | 51 | < 0.1 | < 1 | 93 | 50 | 60 |  |  |  |  | 
2 | CC(C)CN(C[C@@H](O)[C@H](Cc1ccccc1)NC(=O)O[C@H]1CO[C@H]2OCC[C@H]21)S(=O)(=O)c1ccc2c(c1)C(=CNCc1ccc3ccccc3n1)C(=O)N2 (mixture of isomers) | < 0.3 | < 0.1 | 21 | 0.1 | < 1 | 27 | 23 | 35 | 34 | 25 | 40 |  | 
3 | CC(C)CN(C[C@@H](O)[C@H](Cc1ccccc1)NC(=O)O[C@H]1CO[C@H]2OCC[C@H]21)S(=O)(=O)c1ccc2c(c1)C(=CNCC(C)(C)C)C(=O)N2 (mixture of isomers) | < 0.3 |  | 8 | < 0.1 | < 1 | 27 | 9.5 | 4.5 | 13 | 6 | 8.8 | 7 | 1.5
4 | CNC(C)=C1C(=O)Nc2ccc(S(=O)(=O)N(CC(C)C)C[C@@H](O)[C@H](Cc3ccccc3)NC(=O)O[C@H]3CO[C@H]4OCC[C@H]43)cc21 (mixture of isomers) | < 0.3 |  | 12 | < 0.1 | < 1 | 56 | 17 | 10 | 29 | 20 | 16 | 18 | 5
5 | CC(C)CN(C[C@@H](O)[C@H](Cc1ccccc1)NC(=O)O[C@H]1CO[C@H]2OCC[C@H]21)S(=O)(=O)c1ccc2c(c1)C(=CNCc1ccccc1)C(=O)N2 (mixture of isomers) | < 0.3 |  | 13 | < 0.1 | < 1 | 30 |  | 14 | 35 | 18 | 20 | 20 | 4.1
6 | CC(C)CN(C[C@@H](O)[C@H](Cc1ccccc1)NC(=O)O[C@H]1CO[C@H]2OCC[C@H]21)S(=O)(=O)c1ccc2c(c1)C(=CNCCNc1ccccc1)C(=O)N2 (mixture of isomers) | < 0.3 | 0.39 |  | < 0.1 | 3 | 120 | 80 | > 80 | 160 |  |  |  | 
7 | CC(C)CN(C[C@@H](O)[C@H](Cc1ccccc1)NC(=O)O[C@H]1CO[C@H]2OCC[C@H]21)S(=O)(=O)c1ccc2c(c1)C(=CNCCC(C)(C)C)C(=O)N2 (mixture of isomers) | < 0.3 |  | 19 | < 0.1 | < 1 | 32 |  | 11 | 23 | 24 | 25 | 17 | 3.2
8 | CC(C)CN(C[C@@H](O)[C@H](Cc1ccccc1)NC(=O)O[C@H]1CO[C@H]2OCC[C@H]21)S(=O)(=O)c1ccc2c(c1)C(=CNc1ccccc1)C(=O)N2 | 1.2 | 0.46 |  | < 0.1 | 13 | > 400 | 100 | 13 | 110 |  |  |  | 
9 | CC(N)=C1C(=O)Nc2ccc(S(=O)(=O)N(CC(C)C)C[C@@H](O)[C@H](Cc3ccccc3)NC(=O)O[C@H]3CO[C@H]4OCC[C@H]43)cc21 (mixture of isomers) | < 0.3 |  | 70 | < 0.1 | < 1 | 60 | 60 | 64 | 70 | 65 | 70 | 75 | 30
10 | CC(C)CN(C[C@@H](O)[C@H](Cc1ccccc1)NC(=O)O[C@H]1CO[C@H]2OCC[C@H]21)S(=O)(=O)c1ccc(N)cc1 | < 0.3 | 0.25 | 11 | < 0.1 | 1 | 130 | 25 | 3 | 16 | 10 | 30 | 22 | 3.2
11 | CC(C)CN(C[C@@H](O)[C@H](Cc1ccccc1)NC(=O)O[C@H]1CO[C@H]2OCC[C@H]21)S(=O)(=O)c1ccc2c(c1)C(=CNC1CCC1)C(=O)N2 (mixture of isomers) | < 0.3 |  | 31 | < 0.1 | 1.2 | 115 | 31 | 17 | 30 | 32 | 36 | 33 | 7
12 | CC(C)CN(C[C@@H](O)[C@H](Cc1ccccc1)NC(=O)O[C@H]1CO[C@H]2OCC[C@H]21)S(=O)(=O)c1ccc2c(c1)C(=CNC(C)(C)C)C(=O)N2 (mixture of isomers) | 0.72 | 0.35 |  | < 0.1 | 14 | 200 | 25 | 9 | 35 |  |  |  | 
13 | CC(C)CN(C[C@@H](O)[C@H](Cc1ccccc1)NC(=O)O[C@H]1CO[C@H]2OCC[C@H]21)S(=O)(=O)c1ccc2c(c1)C(=CNCC1CCCCC1)C(=O)N2 (mixture of isomers) | < 0.3 | 0.16 | 21 | < 0.1 | < 1 | 40 | 9 | 9.7 | 27 | 25 | 30 | 18 | 
14 | CC(C)CN(C[C@@H](O)[C@H](Cc1ccccc1)NC(=O)O[C@H]1CO[C@H]2OCC[C@H]21)S(=O)(=O)c1ccc2c(c1)CC(=O)N2 | 0.95 | 0.53 |  | < 0.1 | 14 | 930 | 110 | 82 | 150 |  |  |  | 
15 | CC(C)CNC=C1C(=O)Nc2ccc(S(=O)(=O)N(CC(C)C)C[C@@H](O)[C@H](Cc3ccccc3)NC(=O)O[C@H]3CO[C@H]4OCC[C@H]43)cc21 (mixture of isomers) | < 0.3 |  | 8 | < 0.1 | < 1 | 33 | 9.5 | 7.5 | 16 | 9 | 15 | 9 | 2.1
16 | CCCCNC=C1C(=O)Nc2ccc(S(=O)(=O)N(CC(C)C)C[C@@H](O)[C@H](Cc3ccccc3)NC(=O)O[C@H]3CO[C@H]4OCC[C@H]43)cc21 (mixture of isomers) | < 0.3 |  | 15 | < 0.1 | < 1 | 40 | 11 | 13 | 25 | 32 | 28 | 18 | 5
17 | CCCNC=C1C(=O)Nc2ccc(S(=O)(=O)N(CC(C)C)C[C@@H](O)[C@H](Cc3ccccc3)NC(=O)O[C@H]3CO[C@H]4OCC[C@H]43)cc21 (mixture of isomers) | < 0.3 | < 0.1 | 40 | 0.12 | < 1 | 120 | 40 | 30 |  |  |  |  | 
18 | CC(C)CN(C[C@@H](O)[C@H](Cc1ccccc1)NC(=O)O[C@H]1CO[C@H]2OCC[C@H]21)S(=O)(=O)c1ccc2c(c1)C(=CNC1CC1)C(=O)N2 (mixture of isomers) | < 0.3 | 0.12 |  | < 0.1 | 2.1 | 300 | 25 | 24 | 32 |  |  |  | 
19 | CC(C)CN(C[C@@H](O)[C@H](Cc1ccccc1)NC(=O)O[C@H]1CO[C@H]2OCC[C@H]21)S(=O)(=O)c1ccc2c(c1)C(=CNCCc1ccccc1)C(=O)N2 (mixture of isomers) | < 0.3 | 0.17 |  | < 0.1 | 1.3 | 110 | 28 | 22 | 61 |  |  |  | 
